One test relates to Impα. The note with it: ref [24]; cited from earlier work.
The subject of test [1] is U2OS cells. The note with it: compared with pol λ in U2OS cells; ref [24]; cited from earlier work.
The target of another test is ImpαΔIBB (Mus musculus, UniProt P52293). The test can be described thus: X-ray crystallography of ImpαΔIBB-NLS peptide complexes. The note with it: estimated from electron density. In kind it is binding, murine. In outline:
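ImpαΔIBB (15 mg/ml in 20 mM Tris pH 7.8, 125 mM NaCl, 5 mM DTT) was mixed with test NLS peptide at 1.25:1 molar excess. Crystals were grown by hanging-drop vapor diffusion. For two complexes the mother liquor was 0.7 or 0.8 M sodium citrate with 0.1 M HEPES pH 7.0. Rfree used 5% of reflections excluded from refinement. Geometry was checked with MolProbity.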

Test [2] concerns U2OS cells. Put plainly: Nuclear/cytosolic ratio of pol X-GFP adducts in transfected U2OS cells. The note with it: among the four mammalian enzymes, in the cell-types investigated. The class given is cell-based, human. In short, it runs like this: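 U2OS cells in RPMI 1640 with 10% FBS (37 °C, 5% CO2) were seeded at 10,000 cells/chamber. They were transfected (Lipofectamine 2000, 1:4 DNA:reagent) with wild-type or NLS-mutant polymerase-GFP plasmids, then fixed at 24 h (3.7% formaldehyde), permeabilized and stained with CellMask and a nuclear stain. Confocal GFP intensity was measured in nuclear and cytoplasmic ROIs of ≥30 cells/construct. Ratios were averaged with ±2 SD outliers removed, then analysed by ANOVA/Tukey.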

Primed or numbered codes have the meaning given here. No end group written: not given here. FITC′ = fluorescein isothiocyanate label

On to DNA polymerase β [pol β], for which the “binding affinity of NLS for the minor binding pocket of Impα” value in the test with Impα is reported as “highly selective binding affinity for the minor binding pocket of Impα”. Moreover, the “nuclear/cytosolic ratio of pol β” value in the test with U2OS cells [1] is on record as ~ 3.
With “pol λ NLS: bipartite N-terminal NLS of pol λ (KAFPKRQKIHADASSKVLAKIPRREEGK-{FITC′})”, in the test with ImpαΔIBB, the “occupancy of the minor binding pocket” value is ~ 70%. For the same substance, the “extent of nuclear localization, in words” value in the test with U2OS cells [2] is “greatest extent of nuclear localization”.

The record behind these values is publication PMC6684861 (Traffic (Copenhagen, Denmark), 2018).
